Square brackets hold non-standard residues; d marks the D form. Peptide text beside a SMILES is read from it. pGlu = O=C1CC[C@@H](C(=O)O)N1; Pip = O=C(O)[C@@H]1CCCCN1; Thz = O=C(O)[C@@H]1CSCN1; Aze = O=C(O)[C@@H]1CCN1
What was measured:
Assay type in all cases: protein assay
[1] = target: T1, Dopamine receptor (Bos taurus) (UniProt Q95136+P20288); assay: Compound was tested for enhancement of the binding of [3H]ADTN to dopamine receptors at concentration of 1 nM
Procedure, shortened: (§1)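 Bovine caudate homogenized in 50 mM Tris-HCl pH 7.7, centrifuged twice at 40000g, resuspended in 50 mM Tris pH 7.1 with 0.1% ascorbate, 120 mM NaCl, 5 mM KCl, 2 mM CaCl2, 10 μM pargyline. 0.4-0.6 mg protein, 8 nM [3H]ADTN, peptide at 1, 10 or 100 nM; 10 min, 37 °C, triplicate; GF/B filtration, scintillation counting. Specific binding defined with 1 μM (d)-butaclamol; % enhancement over no-drug basal.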

[2] = target: T1, Dopamine receptor (Bos taurus); assay: Compound was tested for enhancement of the binding of [3H]ADTN to dopamine receptors at concentration of 100 nM; procedure, shortened: as §1
[3] = target: T1, Dopamine receptor (Bos taurus); assay: Compound was tested for enhancement of the binding of [3H]-ADTN to dopamine receptors at concentration of 10 nM; procedure, shortened: as §1

Enhancement [1] | Enhancement [2] | Enhancement [3] | SMILES
18% | 33% | 25% | CC(C)C[C@H](NC(=O)[C@@H]1CCCN1)C(=O)NCC(N)=O (stereo in doubt; 2)
13.5% | 36.4% | 26.5% | CC(C)C[C@H](NC(=O)[C@@H]1CCC(=O)N1)C(=O)NCC(N)=O ([pGlu]-Leu-Gly-NH2)
17% | 58.7% | 38.7% | CC(C)C[C@H](NC(=O)[C@@H]1CCCCN1)C(=O)NCC(N)=O (H-[Pip]-Leu-Gly-NH2)
9.5% | 14.4% | 13% | CC(C)C[C@H](NC(=O)[C@H]1C=CCN1)C(=O)NCC(N)=O
12.4% | 55% | 40% | CC(C)C[C@H](NC(=O)[C@@H]1C=CCN1)C(=O)NCC(N)=O
16% | 46.2% | 28% | CC(C)C[C@H](NC(=O)[C@@H]1CCCN1)C(=O)NCC(N)=O (stereo in doubt; 1)
7% | 9.5% | 8.5% | CC(C)C[C@H](NC(=O)[C@@H]1CSCN1)C(=O)NCC(N)=O (H-[Thz]-Leu-Gly-NH2)
19% | 42% | 40% | CC(C)C[C@H](NC(=O)[C@@H]1CCN1)C(=O)NCC(N)=O (H-[Aze]-Leu-Gly-NH2)

— ChEMBL document CHEMBL1123255, “Synthesis of Pro-Leu-Gly-NH2 analogues modified at the prolyl residue and evaluation of their effects on the receptor binding activity of the central dopamine receptor agonist, ADTN” (J Med Chem, 1986)
